Measurements taken from ChEMBL document CHEMBL2150950, “Effect of 4-aryl-2-methyl-5-nitro-1,4-dihydropyridine-3-carboxylates on the guinea pig papillary muscle and isolated human vena saphena magna that is used for coronary artery bypass grafting” (2011).
Activity calls are given as the source filed them. The rule behind the calls is not given here.

What was measured:
[1] = Vasodilatory activity in human vena saphena magna assessed as reduction in phenylephrine-induced smooth muscle contraction at 100 uM relative to baseline contraction; format: functional; parameters: scale not given: the % may be the effect or the level left
Procedure, shortened: (§1)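 Saphenous vein rings came from 37 CABG patients. They were bathed in Tyrode's solution (mM: NaCl 137, KCl 5.4, CaCl2 1.8, MgCl2 0.9, Tris HCl 10, glucose 5; pH 7.4), equilibrated 45–60 min and washed every 15 min. Rings were precontracted with 10^-4 M phenylephrine, then given cumulative test agent at 10^-7 to 10^-4 M. Isometric relaxation was recorded, as means ± SE.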

[2] = Vasodilatory activity in human vena saphena magna assessed as reduction in phenylephrine-induced smooth muscle contraction at 0.1 uM; format: functional; parameters: scale not given: the % may be the effect or the level left; procedure, shortened: as §1
[3] = Vasodilatory activity in human vena saphena magna assessed as relaxation of phenylephrine-induced smooth muscle contraction at 10^-7 to 10^-4 M; format: functional; procedure, shortened: as §1
[4] = Ionotropic effect in guinea pig right ventricle papillary muscles assessed as contraction force at 10^-6 M by force transduction assay relative to untreated control (reference value: 100%); format: functional, Cavia porcellus, Papillary muscle
[5] = Ionotropic effect in guinea pig right ventricle papillary muscles assessed as contraction force at 10^-7 M by force transduction assay relative to untreated control (reference value: 100%); format: functional, Cavia porcellus, Papillary muscle
[6] = Ionotropic effect in guinea pig ventricle papillary muscles assessed as lengthening of 90% repolarized cardiac action potential duration time at 10^-4 M by microelectrode technique relative to untreated control (reference value: 132 to 176 APD50 ms); format: functional, Cavia porcellus, Papillary muscle
[7] = Ionotropic effect in guinea pig ventricle papillary muscles assessed as lengthening of 90% repolarized cardiac action potential duration time at 10^-5 M by microelectrode technique relative to untreated control (reference value: 132 to 176 APD50 ms); format: functional, Cavia porcellus, Papillary muscle
[8] = Ionotropic effect in guinea pig ventricle papillary muscles assessed as lengthening of 90% repolarized cardiac action potential duration time at 10^-6 M by microelectrode technique relative to untreated control (reference value: 132 to 176 APD50 ms); format: functional, Cavia porcellus, Papillary muscle
[9] = Ionotropic effect in guinea pig ventricle papillary muscles assessed as lengthening of 90% repolarized cardiac action potential duration time at 10^-7 M by microelectrode technique relative to untreated control (reference value: 132 to 176 APD50 ms); format: functional, Cavia porcellus, Papillary muscle
[10] = Ionotropic effect in guinea pig ventricle papillary muscles assessed as lengthening of 50% repolarized cardiac action potential duration time at 10^-4 M by microelectrode technique relative to untreated control (reference value: 132 to 176 APD50 ms); format: functional, Cavia porcellus, Papillary muscle
[11] = Ionotropic effect in guinea pig ventricle papillary muscles assessed as lengthening of 50% repolarized cardiac action potential duration time at 10^-5 M by microelectrode technique relative to untreated control (reference value: 132 to 176 APD50 ms); format: functional, Cavia porcellus, Papillary muscle
[12] = Ionotropic effect in guinea pig ventricle papillary muscles assessed as lengthening of 50% repolarized cardiac action potential duration time at 10^-6 M by microelectrode technique relative to untreated control (reference value: 132 to 176 APD50 ms); format: functional, Cavia porcellus, Papillary muscle
[13] = Ionotropic effect in guinea pig ventricle papillary muscles assessed as lengthening of 50% repolarized cardiac action potential duration time at 10^-7 M by microelectrode technique relative to untreated control (reference value: 132 to 176 APD50 ms); format: functional, Cavia porcellus, Papillary muscle
[14] = Ionotropic effect in guinea pig ventricle papillary muscles assessed as lengthening of 25% repolarized cardiac action potential duration time at 10^-4 M by microelectrode technique relative to untreated control (reference value: 84 to 104 APD25 ms); format: functional, Cavia porcellus, Papillary muscle
[15] = Ionotropic effect in guinea pig ventricle papillary muscles assessed as lengthening of 25% repolarized cardiac action potential duration time at 10^-5 M by microelectrode technique relative to untreated control (reference value: 84 to 104 APD25 ms); format: functional, Cavia porcellus, Papillary muscle
[16] = Ionotropic effect in guinea pig ventricle papillary muscles assessed as lengthening of 25% repolarized cardiac action potential duration time at 10^-6 M by microelectrode technique relative to untreated control (reference value: 84 to 104 APD25 ms); format: functional, Cavia porcellus, Papillary muscle
[17] = Ionotropic effect in guinea pig ventricle papillary muscles assessed as lengthening of 25% repolarized cardiac action potential duration time at 10^-7 M by microelectrode technique relative to untreated control (reference value: 84 to 104 APD25 ms); format: functional, Cavia porcellus, Papillary muscle
[18] = Ionotropic effect in guinea pig ventricle papillary muscles assessed as lengthening of 10% repolarized cardiac action potential duration time at 10^-4 M by microelectrode technique relative to untreated control (reference value: 37 to 47 APD10 ms); format: functional, Cavia porcellus, Papillary muscle
[19] = Ionotropic effect in guinea pig ventricle papillary muscles assessed as lengthening of […] cardiac action potential duration time at 10^-5 M by microelectrode technique relative to untreated control (reference value: 37 to 47 […] ms); format: functional, Cavia porcellus, Papillary muscle
[20] = Ionotropic effect in guinea pig ventricle papillary muscles assessed as lengthening of 10% repolarized cardiac action potential duration time at 10^-6 M by microelectrode technique relative to untreated control (reference value: 37 to 47 APD10 ms); format: functional, Cavia porcellus, Papillary muscle
[21] = Ionotropic effect in guinea pig ventricle papillary muscles assessed as lengthening of 10% repolarized cardiac action potential duration time at 10^-7 M by microelectrode technique relative to untreated control (reference value: 37 to 47 APD10 ms); format: functional, Cavia porcellus, Papillary muscle
[22] = Ionotropic effect in guinea pig right ventricle papillary muscles assessed as contraction force at 10^-4 M by force transduction assay relative to untreated control (reference value: 100%); format: functional, Cavia porcellus, Papillary muscle
[23] = Ionotropic effect in guinea pig right ventricle papillary muscles assessed as contraction force at 10^-5 M by force transduction assay relative to untreated control (reference value: 100%); format: functional, Cavia porcellus, Papillary muscle

SMILES | Activity [4] [%] | Activity [5] [%] | Time [6] [ms] | Time [7] [ms] | Time [8] [ms] | Time [9] [ms] | Time [10] [ms] | Time [11] [ms] | Time [12] [ms] | Time [13] [ms] | Time [14] [ms] | Time [15] [ms] | Time [16] [ms] | Time [17] [ms] | Time [18] [ms] | Time [19] [ms] | Time [20] [ms] | Time [21] [ms] | Activity [22] [%] | Activity [23] [%] | other results
CCOC(=O)C1=C(C)NC2=C(C(=O)OC2)C1c1ccccc1OC(F)F (stereo unspecified) |  |  |  |  |  |  |  |  |  |  |  |  |  |  |  |  |  |  |  |  | Activity [1]: 19%; Activity [2]: 50%; Activity [3]: Active
COC(=O)C1=C(C)NC=C([N+](=O)[O-])C1c1ccccc1C(F)(F)F (stereo unspecified) | 98.5 | 101 | 184 | 175.5 | 172 | 171.5 | 156.5 | 149.8 | 140.5 | 138 | 111.3 | 103.2 | 91.4 | 92.5 | 47 | 44.7 | 38.5 | 40 | 97.8 | 103 | 
COC(=O)C1=C(C)NC(C)=C([N+](=O)[O-])C1c1ccccc1OC(F)F (stereo unspecified) | 112.6 | 114.4 | 176.7 | 175 | 178.3 | 178.3 | 148.5 | 147 | 149 | 144.8 | 109.2 | 110.8 | 110.3 | 101.7 | 53.8 | 55.3 | 54.5 | 51.3 | 111 | 108.3 | 
COC(=O)C1=C(C)NC(C)=C([N+](=O)[O-])C1c1ccccc1C(F)(F)F (stereo unspecified) | 155 | 123 | 223.5 | 217 | 218.2 | 220 | 133.8 | 129 | 133.8 | 135.6 | 89 | 85.1 | 91 | 92.7 | 42.7 | 41 | 42 | 44.5 | 176 | 175 | Activity [1]: 19%; Activity [2]: 50%; Activity [3]: Active
COC(=O)C1=C(C)NC=C([N+](=O)[O-])C1c1ccccc1OC(F)F (stereo unspecified) | 73.5 | 78.85 | 220 | 217 | 202 | 190 | 178 | 177 | 161 | 153 | 112.6 | 111.6 | 93.7 | 90.6 | 39.5 | 39.5 | 35 | 36 | 92.8 | 90.3 | 
CCCOCCOC(=O)C1=C(C)NC=C([N+](=O)[O-])C1c1ccc(C(F)(F)F)cc1 (stereo unspecified) | 83.7 | 89.5 | 189.6 | 188 | 180 | 166.7 | 158.7 | 161.2 | 149.6 | 136.6 | 101 | 103.3 | 96 | 91 | 38.2 | 37.5 | 36 | 35 | 73 | 81 | 
